Hits are enriched below; roughly 2.3% of the tested compounds scored in any of these assays.
Fam108B inh = counter-screen for RBBP9 inhibitors: inhibitors of mouse Fam108B; recombinant Fam108B, FP-Rh probe fluorescence polarization; inhibition, % at 9.51 µM; 300,000 tested, 0.33% active; AID 1947;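 active means inhibition above the screen mean inhibition plus 3 SD, computed separately per campaign, cut at about 18% in these data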;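 further: inhibitors lower polarization as less probe binds the enzyme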
PME-1 inh = PME-1 (human) inhibition; Q9Y570; recombinant PME-1, FP-Rh probe fluorescence polarization; inhibition, % at 5.9 µM; 320,000 tested, 0.53% active;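 active means inhibition above the campaign mean of all compounds plus 3 SD, cut at about 26% in these data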;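 further: competitive labeling of PME-1 active site by serine hydrolase directed probe; inhibitors block probe labeling so polarization falls and inhibition rises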
Target sequence (Q9Y570 whole entry, looked up): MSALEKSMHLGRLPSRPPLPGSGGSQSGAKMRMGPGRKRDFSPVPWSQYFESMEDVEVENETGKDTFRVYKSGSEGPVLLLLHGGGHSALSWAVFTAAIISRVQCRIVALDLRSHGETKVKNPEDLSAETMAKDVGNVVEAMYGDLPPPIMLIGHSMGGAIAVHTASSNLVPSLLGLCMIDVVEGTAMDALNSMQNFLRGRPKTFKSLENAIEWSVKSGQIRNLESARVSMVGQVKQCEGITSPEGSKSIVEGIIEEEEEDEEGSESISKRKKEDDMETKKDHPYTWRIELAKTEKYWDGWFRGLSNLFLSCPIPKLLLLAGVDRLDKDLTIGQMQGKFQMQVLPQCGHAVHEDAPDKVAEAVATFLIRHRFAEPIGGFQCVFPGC
PAD4 FP inh = PAD4 (human) enzyme inhibition; Q9UM07; recombinant PAD4, RCA probe fluorescence polarization; inhibition, % at 6.36 µM; 330,000 tested, 0.41% active;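 active means percent inhibition above a cutoff equal to the mean of all tested compounds plus 3 SD, cut at about 15% in these data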
RBBP9 inhibitor = inhibitors of human serine hydrolase RBBP9 | recombinant RBBP9, FP-Rh probe fluorescence polarization | 220,000 tested, 0.2% active | O75884 | AID 1515 | inhibition, % at 7.94 µM;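 active means inhibition above the campaign mean of all tested compounds plus 3 SD, cut at about 14% in these data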
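Assay system: recombinant human RBBP9; Reagent: Serine-hydrolase probe FP-Rh, 375 nM pre-mixing; Doses: 7.94 µM single dose, 0.794% DMSO; Incubation: 30 min then 45 min, 25 °C; Detection: fluorescence polarization (mP), excitation 525 nm, emission 598 nm; Evaluation: percent inhibition from mP, scaled between DMSO and no-protein wells.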
PRMT1 FP inh = inhibitors of human PRMT1. 370,000 tested, 1.3% active. recombinant PRMT1, activity-based probe fluorescence polarization. inhibition, % at 2.79 µM. AID 652257;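 active means inhibition above about 21% made by adding two undisclosed values, limit read from the data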
GSTO1 counter = GSTO1 inhibition, counter-screen for RBBP9 inhibitors; recombinant GSTO1, activity-based probe fluorescence polarization; inhibition, % at 5.96 µM; 300,000 tested, 1.1% active; AID 1974;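 active means inhibition above the campaign mean inhibition plus 3 SD, cut at about 35% in these data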
Target sequence (P78417 whole entry, looked up): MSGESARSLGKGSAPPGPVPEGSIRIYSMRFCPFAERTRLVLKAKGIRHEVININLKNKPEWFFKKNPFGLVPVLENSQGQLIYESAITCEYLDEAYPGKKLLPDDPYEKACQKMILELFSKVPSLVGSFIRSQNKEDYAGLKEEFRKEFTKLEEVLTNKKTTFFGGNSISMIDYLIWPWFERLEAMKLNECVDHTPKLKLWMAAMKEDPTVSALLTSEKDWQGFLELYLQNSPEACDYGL
GSTO1 inh conf = GSTO1 (human) inhibition, confirmation; inhibition, % at 5.96 µM; shares compounds with GSTO1 counter; recombinant GSTO1, probe fluorescence polarization; 2,400 tested, 54% active;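 active means inhibition above the primary screen's cutoff, its mean inhibition plus 3 SD, cut at about 35% in these data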;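 further: loss of polarization as inhibitors block binding of rhodamine sulfonate ester activity probe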
GSTO1 ABPP inh = blocks recombinant human glutathione S-transferase omega 1; shares compounds with GSTO1 counter; 130 tested, 30% active; recombinant GSTO1, gel ABPP SE-Rh probe fluorescence; inhibition, % at 1 µM;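 active means inhibition of the enzyme GSTO1 above about 75%, limit read from the data; inactive means inhibition below that limit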
Of the large screens only hits and unclear results are named; the others gave an inactive call (follow-up assays come after a bar, where shown).

COc1ccc(N/N=C(/N=Nc2nc(C)cc(=O)[nH]2)c2ccccc2)cc1	none
CCN(CC)S(=O)(=O)c1ccc(NS(=O)(=O)c2ccc3oc(=O)[nH]c3c2)cc1	GSTO1 counter 44.0 (no result: RBBP9 inhibitor) | GSTO1 inh conf 58.3
Nc1c(N2CCOCC2)cc(Cl)c2nonc12	none
CCOc1ccc(CN(C)C(=O)CCl)cc1	GSTO1 counter 81 | GSTO1 inh conf 98 | GSTO1 ABPP inh inactive
Cc1cccc(NC(=O)Cn2nnc(C(=O)Nc3ccc(F)c(Cl)c3)c2N)c1	GSTO1 counter 42.6 (no result: RBBP9 inhibitor) | GSTO1 inh conf inactive
O=C(Nc1cccc(F)c1)OC(CN1CCCCC1)C(F)(F)F (centres undefined)	none
O=C(NCc1ccccc1)c1c(Cl)nc(Cl)c(Cl)c1Cl	GSTO1 counter 41 (no result: RBBP9 inhibitor) | GSTO1 inh conf 58
Cc1ccc(S(=O)(=O)NNC(=O)C(=O)NNS(=O)(=O)c2ccc(C)cc2)cc1	none
C=C[C@]1(C)C=C2CCC3[C@](C)(CCC[C@@]3(C)C(=O)O)C2CC1 (some centres undefined)	none (no result: RBBP9 inhibitor, PRMT1 FP inh)
Cc1ccccc1NCC(=O)N=Nc1c(O)[nH]c2ccc([N+](=O)[O-])cc12	GSTO1 counter 45 | GSTO1 inh conf 50
O=C1c2ccccc2NC(c2cccc([N+](=O)[O-])c2)N1O (centres undefined)	none (no result: RBBP9 inhibitor)
Cc1ccc(C2c3c(oc4ccccc4c3=O)C(=O)N2c2nnc(C(C)C)s2)o1 (centres undefined)	none
O=C(O)CC1(CC(=O)Nc2ccccc2C(=O)c2ccccc2)CCCC1	none
Cc1cc([N+](=O)[O-])c2c(c1C)C1C=CCC1C(c1ccccn1)N2 (centres undefined)	GSTO1 counter 52 (no result: PRMT1 FP inh) | GSTO1 inh conf inactive
O=C1CCC/C1=C/Nc1ccc(Cl)cc1	none
Cc1ccc(N2C(=O)C(Cl)=C(N3CCOCC3)C2=O)c(C)c1	none (no result: RBBP9 inhibitor)
CN1CCc2cccc3c2[C@@H]1Cc1ccc(O)c(O)c1-3	GSTO1 counter 94 (no result: PRMT1 FP inh) | GSTO1 inh conf inactive
CCOC(=O)c1cc(C)n(CCc2ccccc2)c1C	none
O=[N+]([O-])c1ccc(/C=N/n2cnc3ccccc32)s1	GSTO1 counter 55 | GSTO1 inh conf inactive
O=C(N/N=C1\CCCc2c1[nH]c1ccc(Cl)cc21)c1ccncc1	none (no result: RBBP9 inhibitor)
CCCCC(=O)NNC(=O)c1c(O)c2ccccc2[nH]c1=O	none
CN(C(=O)Cn1nnc(-c2ccccc2)n1)C1CCS(=O)(=O)C1 (centres undefined)	none (no result: RBBP9 inhibitor)
COc1ccc(NC(=S)NCCc2ccccc2)c(C)c1	none (no result: RBBP9 inhibitor)
Clc1ccccc1C1Nc2cccc3cccc(c23)N1	GSTO1 counter 43 (no result: RBBP9 inhibitor) | GSTO1 inh conf inactive
CC[n+]1ccc(C[n+]2ccccc2)c2ccccc21	GSTO1 counter 49.1 | GSTO1 inh conf inactive
c1coc(-c2nc3ccccc3nc2-c2ccco2)c1	PRMT1 FP inh 42, GSTO1 counter 62 | GSTO1 inh conf 61
CCC(=O)Nc1cccc(-c2cnc3ccccc3n2)c1	none
Cn1nnnc1Sc1ncnc2scc(-c3ccc(-c4ccccc4)cc3)c12	none (no result: Fam108B inh, PME-1 inh, RBBP9 inhibitor, GSTO1 counter)
Oc1ccccc1NCC(O)Cn1ccc2ccccc21 (centres undefined)	GSTO1 counter 66.0 | GSTO1 inh conf inactive
COc1ccc(C(=O)Nc2ccc(O)c3ccccc23)cc1	GSTO1 counter 49 (no result: RBBP9 inhibitor) | GSTO1 inh conf inactive
CCC(=O)c1ccc(OCC(=O)OCC(=O)c2c(N)n(C)c(=O)n(C)c2=O)cc1	none (no result: Fam108B inh, RBBP9 inhibitor, GSTO1 counter)
CNC(=O)c1ccccc1S(=O)c1ccccc1COC(C)=O (centres undefined)	none
CC(C)(C)OC(=O)N1CC=C2C(C#N)=C(N)C(C#N)(C#N)C(c3cccs3)C2C1 (centres undefined)	none
COc1ccc(S(=O)(=O)n2oc(=O)cc2-c2ccccc2)cc1OC	GSTO1 counter 40 | GSTO1 inh conf inactive
CC1=NN(c2ccccc2)C(=O)/C1=C/c1cc2cc(C)ccc2nc1N1CCCCC1	PAD4 FP inh 20.5, GSTO1 counter 68.3 (no result: PRMT1 FP inh) | GSTO1 inh conf inactive
O=C(CCl)N(c1ccccc1)C1CCS(=O)(=O)C1 (centres undefined)	GSTO1 counter 79 | GSTO1 inh conf 85 | GSTO1 ABPP inh inactive
COC(=O)CCC(=O)OC1(C)C(=O)C=C2C=C(C3CC3)N(CCCCO)C=C2C1=O (centres undefined)	GSTO1 counter 46.0 (no result: RBBP9 inhibitor) | GSTO1 inh conf inactive
Cc1ccc(C(=O)CSc2nnnn2C(C)C)c(C)c1	GSTO1 counter 39.4 | GSTO1 inh conf 37.5
Cc1ccc(-c2cc(NC(=O)CCl)n(-c3ccccc3)n2)cc1	GSTO1 counter 73 | GSTO1 inh conf 86
Cc1n[nH]c(=S)n1/N=C/c1c(O)ccc2ccccc12	GSTO1 counter 59.3 (no result: RBBP9 inhibitor) | GSTO1 inh conf inactive
COc1ccc(NC(=O)c2ccc(NC(=O)C(C)C)cc2)c([N+](=O)[O-])c1	none
Cc1c(C(=O)c2no[n+]([O-])c2C(=O)c2cnn(C)c2C)cnn1C	GSTO1 counter 39.7 | GSTO1 inh conf inactive
CCOC(=O)NC(=O)/C(C#N)=C\Nc1ccc(Cl)cc1Cl	none
CCOc1ccc(C(=O)NCC(c2ccco2)N2CCOCC2)cc1 (centres undefined)	none (no result: RBBP9 inhibitor)
COc1cc(NC(=O)C2CCCN(c3ncnc4c3nc3n4CCCCC3)C2)cc(OC)c1OC (centres undefined)	none (no result: RBBP9 inhibitor)
CC(NC(=O)COC(=O)c1cc(NS(=O)(=O)c2ccc(Cl)c([N+](=O)[O-])c2)ccc1O)C1CC2CCC1C2 (centres undefined)	GSTO1 counter 46.1 | GSTO1 inh conf 40.4
O=C(OCC(=O)c1c[nH]c2ccccc12)c1ccc([N+](=O)[O-])s1	GSTO1 counter 45.5 | GSTO1 inh conf inactive
O=C(Nc1ccccc1[N+](=O)[O-])c1cncc(Br)c1	none
O=C(O)c1ccc(N=Nc2c(O)ccc3ncccc23)cc1	GSTO1 counter 60.2 (no result: RBBP9 inhibitor) | GSTO1 inh conf 41.4
COc1ccccc1N/C=C1/Sc2cc(Cl)ccc2NC1=O	none
C=C(C)CN(CC)c1nc(N)c2c(N)nc3c(c2c1C#N)CC(=O)N3C12CC3CC(CC(C3)C1)C2	none
O=C(CCl)Nc1ccccc1Sc1ccc(Cl)cc1	GSTO1 counter 90 | GSTO1 inh conf 94
Cc1cc(N)ccc1N1CCCC1	PME-1 inh 32.7, PAD4 FP inh 28.4, GSTO1 counter 72.6 (no result: PRMT1 FP inh) | GSTO1 inh conf inactive
O=C(O)c1ccc(/C=N/NC(=O)c2cc3ccccc3cc2O)cc1	none (no result: Fam108B inh, PME-1 inh, RBBP9 inhibitor, GSTO1 counter)
CCCC(=O)N(Cc1cc(=O)[nH]c2ccccc12)c1ccc(OC)cc1	none (no result: RBBP9 inhibitor)
CC(=O)Oc1ccc(N2C(=O)C3C(C2=O)C2(C)C=CC3(C)O2)cc1 (centres undefined)	none (no result: RBBP9 inhibitor, PRMT1 FP inh)
COC(=O)c1cc(C#N)c(OC)nc1C	none
Cc1sc2ncnc(OCC(=O)c3ccc(S(=O)(=O)N4CCCC4)cc3)c2c1C	none

Screening results as filed in PubChem BioAssay.
